# Assay results from ChEMBL document CHEMBL1649406, “Synthesis and anti-mycobacterial activities of triazoloquinolones” (Eur J Med Chem, 2011).
# Test system: Mycobacterium tuberculosis
# Test: Antimycobacterial activity against Mycobacterium bovis BCG after 7 days by broth microdilution method
# Assay type: functional
# Conditions: variant bovis BCG, 168 h
# How it was run: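 Strains were pre-grown in Middlebrook 7H11 with OADC. The microdilution assay ran in sealed 96-well plates at 37 °C and was read after 72 h for M. smegmatis mc²155 and after 7 days for M. bovis BCG.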
row,SMILES,MIC
1,CCOC(=O)c1cn(CC)c2c(ccc3c2nnn3Cc2ccccc2)c1=O,> 128 µg/mL
2,C=C(C)Cn1cc(C(=O)O)c(=O)c2ccc3c(nnn3C)c21,32 µg/mL
3,CCCCn1cc(C(=O)OCC)c(=O)c2ccc3c(nnn3Cc3ccccc3)c21,64 µg/mL
4,CCn1cc(C(=O)O)c(=O)c2ccc3c(nnn3Cc3ccccc3)c21,16 µg/mL
5,CCOC(=O)c1cn(CC2CC2)c2c(ccc3c2nnn3C)c1=O,64 µg/mL
6,Cn1nnc2c3c(ccc21)c(=O)c(C(=O)O)cn3C(C)(C)C,16 µg/mL
7,C=CCn1cc(C(=O)O)c(=O)c2ccc3c(nnn3Cc3ccccc3)c21,8 µg/mL
8,CCOC(=O)c1cn(C)c2c(ccc3c2nnn3Cc2ccccc2)c1=O,64 µg/mL
9,O=C(O)c1cn(C2CC2)c2cc(N3CCNCC3)c(F)cc2c1=O [CIPROFLOXACIN],0.25 µg/mL
10,CCOC(=O)c1cn(CC2CCC2)c2c(ccc3c2nnn3C)c1=O,64 µg/mL
11,Cn1cc(C(=O)O)c(=O)c2ccc3c(nnn3Cc3ccccc3)c21,4 µg/mL
12,CCCCn1cc(C(=O)O)c(=O)c2ccc3c(nnn3Cc3ccccc3)c21,64 µg/mL
13,CCOC(=O)c1cn(C(C)(C)C)c2c(ccc3c2nnn3C)c1=O,8 µg/mL
14,Cn1nnc2c3c(ccc21)c(=O)c(C(=O)O)cn3CC1CCC1,16 µg/mL
15,CC[C@@H](CO)NCCN[C@@H](CC)CO [ETHAMBUTOL],2 µg/mL
16,Cn1nnc2c3c(ccc21)c(=O)c(C(=O)O)cn3CC1CC1,16 µg/mL
17,C=CCn1cc(C(=O)OCC)c(=O)c2ccc3c(nnn3Cc3ccccc3)c21,64 µg/mL
18,Cn1cc(C(=O)O)c(=O)c2ccc3c(nnn3C)c21,4 µg/mL
19,C=C(C)Cn1cc(C(=O)OCC)c(=O)c2ccc3c(nnn3C)c21,> 128 µg/mL
